Columns and labels:
HL-60 = experiment: Growth inhibition of human HL60 cells at 10 uM after 48 hrs by MTT assay; format: functional; conditions: HL-60, 48 h, read-out: GI
Method in brief: (§1)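 Exponentially growing cells at 1–2.5 ×10⁴ cells/mL, in humidified 5% CO₂, were seeded into 96-well plates. After 24 h, medium containing compound at various concentrations was added, and cells were incubated 48 h. Controls received RPMI-1640 medium only. Viable cell number was read by MTT at 570 nm for HL-60, and by SRB at 540 nm for Bel-7402, BGC-823 and KB.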

Bel-7402 [1] = experiment: Growth inhibition of human Bel7402 cells at 10 uM after 48 hrs by SRB assay; format: functional; conditions: Bel-7402, 48 h, read-out: GI; method in brief: as §1
BGC-823 [2] = experiment: Growth inhibition of human BGC823 cells at 10 uM after 48 hrs by SRB assay; format: functional; conditions: BGC-823, 48 h, read-out: GI; method in brief: as §1
KB [3] = experiment: Growth inhibition of human KB cells at 10 uM after 48 hrs by SRB assay; format: functional; conditions: read-out: GI; method in brief: as §1
BGC-823 [4] = experiment: Antitumor activity against human BGC823 cells after 48 hrs by SRB assay; format: functional, cell-based; conditions: BGC-823, 48 h; method in brief: as §1
Bel-7402 [5] = experiment: Antitumor activity against human Bel7402 cells after 48 hrs by SRB assay; format: functional, cell-based; conditions: Bel-7402, 48 h; method in brief: as §1
KB [6] = experiment: Antitumor activity against human KB cells after 48 hrs by SRB assay; format: functional, cell-based; method in brief: as §1

IC50 (BGC-823 [4])	IC50 (Bel-7402 [5])	IC50 (KB [6])	SMILES	inhibition of growth at 10 µM (HL-60)	inhibition of growth at 10 µM (Bel-7402 [1])	inhibition of growth at 10 µM (BGC-823 [2])	inhibition of growth at 10 µM (KB [3])
–	–	–	COc1ccccc1C(=O)N/N=C/c1ccc(-c2ccc(F)cc2F)o1	7.77%	1.69%	35.9%	10.1%
–	–	–	O=C(N/N=C/c1ccc(-c2ccccc2F)o1)c1ccc(Cl)cc1	6.13%	2.96%	31.5%	4.62%
9.5 µM	15.2 µM	39 µM	O=C(N/N=C/c1ccc(-c2ccc(F)cc2)o1)c1ccccc1O	-2.08%	81.6%	71.5%	84.6%
–	–	–	O=C(N/N=C/c1ccc(-c2ccc(Cl)cc2)o1)c1ccccc1	15.1%	-7.17%	19.4%	3.2%
46.6 µM	19.3 µM	55.3 µM	O=C(N/N=C/c1ccc(-c2ccc(F)cc2F)o1)c1ccccc1O	-9.5%	63.4%	68.4%	61.8%
–	–	–	Cc1cccc(C(=O)N/N=C/c2ccc(-c3ccccc3[N+](=O)[O-])o2)c1	6.25%	5.67%	36.1%	5.9%
–	–	–	O=C(N/N=C/c1ccc(-c2cccc(F)c2)o1)c1ccc(Br)cc1	25.9%	28.2%	46.7%	26%
81.6 µM	24.6 µM	> 40 µM	COc1ccccc1/C=N/NC(=O)c1ccc(-c2ccc(F)cc2F)o1	27.4%	53.1%	66.8%	59.5%
–	–	–	O=C(N/N=C/c1ccc(Cl)cc1)c1ccc(-c2ccccc2F)o1	6.49%	16.9%	32.6%	11.3%
180 µM	50.3 µM	> 40 µM	O=C(N/N=C/c1ccccc1O)c1ccc(-c2ccc(F)cc2)o1	13.1%	40%	74%	53.9%
–	–	–	O=C(N/N=C/c1ccccc1)c1ccc(-c2ccc(Cl)cc2)o1	25.8%	2.28%	33.7%	17%
9.6 µM	8.3 µM	> 40 µM	O=C(N/N=C/c1ccccc1O)c1ccc(-c2ccc(F)cc2F)o1	43.1%	91.8%	79.1%	75.2%
–	–	–	Cc1cccc(/C=N/NC(=O)c2ccc(-c3ccccc3[N+](=O)[O-])o2)c1	9.54%	6.66%	31.4%	10.3%
–	–	–	O=C(N/N=C/c1ccccc1Cl)c1ccc(-c2ccc(F)cc2)o1	-3.22%	4.81%	32%	19.3%
–	–	–	O=C(N/N=C/c1ccc(O)cc1)c1ccc(-c2ccc(F)cc2)o1	1.07%	10.6%	46.3%	11%
–	–	–	O=C(N/N=C/c1cccc(Br)c1)c1ccc(-c2ccccc2F)o1	27.6%	12.5%	43.6%	26.5%
4.8 µM	5 µM	5.8 µM	COc1cccc2c1C(=O)c1c(O)c3c(c(O)c1C2=O)C[C@@](O)(C(=O)CO)C[C@@H]3O[C@H]1C[C@H](N)[C@H](O)[C@H](C)O1 [DOXORUBICIN]	–	–	–	–
